These results are taken from ChEMBL document CHEMBL1126247, “Iodoaminopotentidine and related compounds: a new class of ligands with high affinity and selectivity for the histamine H2 receptor” (J Med Chem, 1992).

Test [1] addresses Histamine H2 receptor (Cavia porcellus) (UniProt P47747). Description: Histamine H2 receptor antagonistic activity at a concentration of 0.03 and 1 uM on the isolated guinea pig right atrium. Conditions: Cardiac atrium. It is filed as functional, tissue-based.
For test [2] the target is unchanged. Description: Inhibition of the positive chronotropic response (histamine H2 receptor antagonism) of guinea pig right atrium relative to cimetidine. It is filed as functional, tissue-based. Conditions: Cardiac atrium.
The target is the same in test [3]. Description: Histamine H2 receptor antagonistic activity at a concentration of 0.3 and 0.1 uM on the isolated guinea pig right atrium. In kind it is functional, tissue-based. To be noted: Cardiac atrium.
In the next test the target is Histamine H1 receptor (Cavia porcellus, UniProt P31389). Description: Histamine H1 receptor antagonistic activity on the isolated guinea pig ileum determined by Schild plot. In kind it is functional, tissue-based. Conditions: read-out: pA2 (converted). The gist of the method:
(§1)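 Whole proximal guinea pig ileum segments in Tyrode's solution gassed with 95% O2/5% CO2, isotonic recording at 10 mN load. Cumulative histamine (0.01-3 μM) curves. Antagonist applied 10 min before the curve. pK_B from concentration ratio, or pA2 by Schild plot.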

The target of the next test is Histamine H2 receptor (Cavia porcellus, UniProt P47747). The test can be described thus: Inhibition of [125I]APT binding to H2 receptors in guinea pig cerebral membranes. In kind it is cell membranes. Put shortly: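 Striatal membranes from male Hartley guinea pigs (200-300 g) in 50 mM sodium/potassium phosphate, pH 7.5, with 0.1% gelatin. Stopped with cold buffer containing 0.1% BSA, then filtered on polyethylenimine-treated glass-fiber filters and γ-counted. Azido compounds handled under dim light.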

Test [4] concerns the target Histamine H2 receptor (Cavia porcellus) (UniProt P47747). Description: Histamine H2 receptor antagonistic activity on the isolated guinea pig right atrium determined by Schild plot. In kind it is functional, tissue-based. To be noted: Cardiac atrium.
Test [5] addresses Histamine H1 receptor (Cavia porcellus) (UniProt P31389). The test can be described thus: Histamine H1 receptor antagonistic activity at a concentration of 3 and 10 uM on the isolated guinea pig iluem. In kind it is functional. Put shortly:
as §1
Target sequence in this assay (P31389 whole entry): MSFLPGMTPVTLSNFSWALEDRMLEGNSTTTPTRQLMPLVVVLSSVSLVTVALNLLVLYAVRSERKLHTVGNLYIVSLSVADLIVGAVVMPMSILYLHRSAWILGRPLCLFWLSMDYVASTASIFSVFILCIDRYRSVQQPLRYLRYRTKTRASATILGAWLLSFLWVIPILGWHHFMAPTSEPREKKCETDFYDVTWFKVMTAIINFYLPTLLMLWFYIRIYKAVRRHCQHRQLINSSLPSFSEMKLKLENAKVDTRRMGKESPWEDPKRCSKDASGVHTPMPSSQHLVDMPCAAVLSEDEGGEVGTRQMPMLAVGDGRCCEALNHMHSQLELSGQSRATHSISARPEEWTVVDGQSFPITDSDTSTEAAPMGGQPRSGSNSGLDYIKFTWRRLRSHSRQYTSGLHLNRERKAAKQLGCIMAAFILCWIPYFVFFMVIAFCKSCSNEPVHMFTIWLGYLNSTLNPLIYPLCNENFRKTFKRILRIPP

Test [6] has as its target Histamine H2 receptor (Cavia porcellus) (UniProt P47747). Description: Histamine H2 receptor antagonistic activity at concentrations of 0.03,0.1 and 0.3 uM on the isolated guinea pig right atrium. Conditions: Cardiac atrium. In kind it is functional, tissue-based.
Test [7] deals with Serotonin 2 (5-HT2) receptor (Rattus norvegicus) (UniProt P30994+P08909+P14842). Description: (§2) 5-hydroxytryptamine 2 receptor antagonistic activity on the rat tail artery determined by Schild plot. In kind it is functional, tissue-based. The gist of the method: (§3)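 Endothelium-denuded ventral tail artery segments from male Wistar rats (280-350 g), resting force 5 mN, 120 min equilibration with one 1 μM 5-HT priming. Two to three cumulative 5-HT (0.01-10 μM) curves per preparation.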

The target in test [8] is Beta-1 adrenergic receptor (Cavia porcellus) (UniProt B0FL73). Description: Beta-1 Adrenergic receptor antagonistic activity at concentrations of 10 and 30 uM on the isolated guinea pig right atrium. In kind it is functional, tissue-based. Conditions: Cardiac atrium. Put shortly:
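Spontaneously beating guinea pig right atrium, isometric recording of chronotropic response. Cumulative isoprenaline (0.1-30 nM) curves as reference agonist. Incubation handled as in the H2 protocol. pK_B = -log[antagonist] + log(concentration ratio - 1).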

For test [9], the target named is Serotonin 2 (5-HT2) receptor (Rattus norvegicus, UniProt P30994+P08909+P14842). Described as §2. In kind it is functional, tissue-based. Put shortly:
as §3

The target in test [10] is Adrenergic receptor alpha-1 (Rattus norvegicus) (UniProt P15823+P23944+P43140). Description: (§4) Alpha-1 adrenergic receptor antagonistic activity on the rat aorta determined by Schild plot. It is filed as functional, tissue-based. Put shortly:
(§5)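 Endothelium-denuded thoracic aortic rings from the same rats, mounted isometrically, resting force 20 mN. Equilibration 140 min with two primings of 0.1 μM (R)-phenylephrine. Cumulative (R)-phenylephrine (0.003-10 μM) curves recorded with 1 μM (±)-propranolol present.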

In test [11] the target is T1, Adrenergic receptor alpha-1 (Rattus norvegicus, UniProt P15823+P23944+P43140).
T1 sequence (P15823 whole entry): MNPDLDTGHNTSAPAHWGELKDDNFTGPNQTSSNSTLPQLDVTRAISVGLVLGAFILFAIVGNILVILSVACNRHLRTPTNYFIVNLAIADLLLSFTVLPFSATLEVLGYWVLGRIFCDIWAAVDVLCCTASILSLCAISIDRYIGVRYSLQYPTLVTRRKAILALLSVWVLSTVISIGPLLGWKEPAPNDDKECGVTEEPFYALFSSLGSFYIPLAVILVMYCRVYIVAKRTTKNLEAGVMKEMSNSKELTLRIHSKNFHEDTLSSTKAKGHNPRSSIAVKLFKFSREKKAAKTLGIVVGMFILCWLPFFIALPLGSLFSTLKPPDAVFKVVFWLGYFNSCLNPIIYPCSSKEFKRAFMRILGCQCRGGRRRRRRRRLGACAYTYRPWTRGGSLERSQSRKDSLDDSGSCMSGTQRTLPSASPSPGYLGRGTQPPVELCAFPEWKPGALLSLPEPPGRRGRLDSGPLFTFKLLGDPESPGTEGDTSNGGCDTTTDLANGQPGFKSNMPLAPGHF
T1 sequence (P23944 whole entry): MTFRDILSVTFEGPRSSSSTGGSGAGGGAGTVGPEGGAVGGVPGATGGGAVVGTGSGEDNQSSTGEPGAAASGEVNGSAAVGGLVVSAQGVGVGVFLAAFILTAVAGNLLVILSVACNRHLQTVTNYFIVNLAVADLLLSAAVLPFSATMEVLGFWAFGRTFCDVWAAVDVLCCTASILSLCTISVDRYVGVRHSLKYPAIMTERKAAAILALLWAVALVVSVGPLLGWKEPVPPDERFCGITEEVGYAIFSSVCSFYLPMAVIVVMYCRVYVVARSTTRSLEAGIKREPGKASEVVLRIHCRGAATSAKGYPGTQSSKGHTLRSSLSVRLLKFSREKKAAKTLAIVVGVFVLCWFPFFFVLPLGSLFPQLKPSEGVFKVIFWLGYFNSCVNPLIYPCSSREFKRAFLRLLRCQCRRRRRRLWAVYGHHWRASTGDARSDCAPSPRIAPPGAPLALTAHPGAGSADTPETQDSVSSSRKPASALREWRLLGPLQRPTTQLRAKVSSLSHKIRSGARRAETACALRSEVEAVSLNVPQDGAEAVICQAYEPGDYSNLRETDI
T1 sequence (P43140 whole entry): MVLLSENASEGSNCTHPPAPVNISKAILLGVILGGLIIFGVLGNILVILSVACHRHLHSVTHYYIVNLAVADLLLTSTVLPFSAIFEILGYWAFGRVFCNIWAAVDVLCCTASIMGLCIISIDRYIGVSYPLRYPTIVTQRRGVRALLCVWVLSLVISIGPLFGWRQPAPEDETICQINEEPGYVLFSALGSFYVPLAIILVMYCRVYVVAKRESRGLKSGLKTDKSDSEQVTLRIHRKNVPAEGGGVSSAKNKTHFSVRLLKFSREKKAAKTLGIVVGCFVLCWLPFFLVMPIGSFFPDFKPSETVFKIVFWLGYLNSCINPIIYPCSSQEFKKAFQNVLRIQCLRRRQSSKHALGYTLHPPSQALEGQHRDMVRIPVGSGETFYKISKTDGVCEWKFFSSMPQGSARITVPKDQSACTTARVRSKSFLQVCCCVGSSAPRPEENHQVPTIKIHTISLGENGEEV
The description is as §4. It is filed as functional, tissue-based. The gist of the method: as §5

The target of test [12] is Muscarinic acetylcholine receptor M3 (Cavia porcellus) (UniProt Q8VH26). The test can be described thus: muscarinic acetylcholine receptor M3 antagonistic activity at concentrations of 10 and 30 uM on the isolated guinea pig iluem. In kind it is functional. Put shortly: (§6)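 Guinea pig proximal ileum, isotonic recording under a 10 mN load in gassed Tyrode's solution. Cumulative carbachol (3-300 nM) curves as reference agonist. Antagonist incubated 10 min. pK_B calculated from concentration ratio, or pA2 by Schild plot.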

Test [13] has as its target Histamine H2 receptor (Cavia porcellus) (UniProt P47747). Description: Potency to inhibit the positive chronotropic response (H2-antagonism) of guinea pig right atrium relative to cimetidine. It is filed as functional, tissue-based. To be noted: Cardiac atrium.
Test [14] addresses Histamine H1 receptor (Cavia porcellus) (UniProt P31389).
Target sequence in this assay (P31389 whole entry): as the sequence (P31389 whole entry) above
In test [15] the target is Muscarinic acetylcholine receptor M3 (Cavia porcellus) (UniProt Q8VH26).
Test [16] has as its target Histamine H2 receptor (Cavia porcellus) (UniProt P47747). Description: Histamine H2 receptor antagonism at a concentration of 1 umolar on the isolated guinea pig right atrium. In kind it is functional, tissue-based. Conditions: Cardiac atrium.
Test [17] addresses Muscarinic acetylcholine receptor M3 (Cavia porcellus) (UniProt Q8VH26). Description: Muscarinic acetylcholine receptor M3 antagonistic activity at concentrations of 10 and 30 uM on the isolated guinea pig iluem. It is filed as functional. Put shortly:
as §6

In test [18] the target is Histamine H2 receptor (Cavia porcellus) (UniProt P47747). The test can be described thus: Histamine H2 receptor antagonistic activity at concentrations of 0.1,0.3 and 1 uM on the isolated guinea pig right atrium. It is filed as functional, tissue-based. Conditions: Cardiac atrium.
Test [19] deals with Histamine H1 receptor (Cavia porcellus) (UniProt P31389). Description: Histamine H1 receptor antagonistic activity on the isolated guinea pig ileum determined by Schild plot.
Target sequence in this assay (P31389 whole entry, looked up): as the sequence (P31389 whole entry) above
For test [20], the target named is Muscarinic acetylcholine receptor M3 (Cavia porcellus) (UniProt Q8VH26). To be noted: 10 uM.
The target in test [21] is Histamine H2 receptor (Cavia porcellus) (UniProt P47747). The test can be described thus: Histamine H2 receptor antagonistic activity at a concentration of 0.3 uM on the isolated guinea pig right atrium. Conditions: Cardiac atrium. In kind it is functional, tissue-based.
The target is the same in test [22]. To be noted: Cardiac atrium.
Test [23] in a line: Inhibition of the positive chronotropic response (H2-antagonism) of guinea pig right atrium relative to cimetidine. In kind it is functional, Cavia porcellus, Cardiac atrium.
Test [24] deals with Histamine H2 receptor (Cavia porcellus) (UniProt P47747). To be noted: Cardiac atrium, 10 uM.

Chain of Muscarinic acetylcholine receptor M3 (Cavia porcellus) (Q8VH26 1-587): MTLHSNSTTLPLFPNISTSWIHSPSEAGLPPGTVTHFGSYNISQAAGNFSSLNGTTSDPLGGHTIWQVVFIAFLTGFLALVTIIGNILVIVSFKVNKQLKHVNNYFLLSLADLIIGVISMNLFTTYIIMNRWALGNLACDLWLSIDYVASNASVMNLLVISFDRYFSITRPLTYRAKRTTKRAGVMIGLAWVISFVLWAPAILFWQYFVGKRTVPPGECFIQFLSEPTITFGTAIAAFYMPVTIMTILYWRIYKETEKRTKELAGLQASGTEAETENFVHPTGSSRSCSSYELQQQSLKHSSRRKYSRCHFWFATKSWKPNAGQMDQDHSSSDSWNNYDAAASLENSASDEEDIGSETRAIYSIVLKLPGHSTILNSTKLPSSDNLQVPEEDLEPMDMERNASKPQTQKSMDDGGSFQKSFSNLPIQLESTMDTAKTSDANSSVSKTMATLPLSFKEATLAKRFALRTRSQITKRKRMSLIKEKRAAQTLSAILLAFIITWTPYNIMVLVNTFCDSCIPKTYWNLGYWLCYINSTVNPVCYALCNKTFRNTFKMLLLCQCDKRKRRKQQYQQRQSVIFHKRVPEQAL
Chain of Histamine H2 receptor (P47747 whole entry): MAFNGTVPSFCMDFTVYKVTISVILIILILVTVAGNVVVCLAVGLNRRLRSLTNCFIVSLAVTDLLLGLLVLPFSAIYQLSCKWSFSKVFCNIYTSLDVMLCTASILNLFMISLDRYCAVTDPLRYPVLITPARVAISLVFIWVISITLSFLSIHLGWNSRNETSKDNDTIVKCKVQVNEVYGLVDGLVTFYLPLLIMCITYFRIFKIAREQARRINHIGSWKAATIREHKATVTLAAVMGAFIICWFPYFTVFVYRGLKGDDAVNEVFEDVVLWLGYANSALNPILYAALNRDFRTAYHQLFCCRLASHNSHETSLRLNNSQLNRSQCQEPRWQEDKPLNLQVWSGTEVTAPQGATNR
Chain of Histamine H2 receptor (Cavia porcellus) (P47747 whole entry): as above
Chain of Histamine H1 receptor (P31389 whole entry): as the sequence (P31389 whole entry) above
Chain of Serotonin 2 (5-HT2) receptor (Rattus norvegicus) (P08909 whole entry, looked up): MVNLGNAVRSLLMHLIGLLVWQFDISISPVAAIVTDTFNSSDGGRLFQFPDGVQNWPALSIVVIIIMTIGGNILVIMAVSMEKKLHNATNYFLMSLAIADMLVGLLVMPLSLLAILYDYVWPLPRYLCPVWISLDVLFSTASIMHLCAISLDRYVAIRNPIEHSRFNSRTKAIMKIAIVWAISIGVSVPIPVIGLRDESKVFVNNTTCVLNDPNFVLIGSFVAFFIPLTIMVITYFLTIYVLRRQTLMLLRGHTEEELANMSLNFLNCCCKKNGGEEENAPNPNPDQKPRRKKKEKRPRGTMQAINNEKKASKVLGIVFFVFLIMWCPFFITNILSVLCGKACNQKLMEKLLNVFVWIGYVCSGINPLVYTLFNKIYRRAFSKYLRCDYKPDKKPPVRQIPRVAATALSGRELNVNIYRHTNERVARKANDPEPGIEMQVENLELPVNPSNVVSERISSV
Chain of Serotonin 2 (5-HT2) receptor (Rattus norvegicus) (P14842 whole entry, looked up): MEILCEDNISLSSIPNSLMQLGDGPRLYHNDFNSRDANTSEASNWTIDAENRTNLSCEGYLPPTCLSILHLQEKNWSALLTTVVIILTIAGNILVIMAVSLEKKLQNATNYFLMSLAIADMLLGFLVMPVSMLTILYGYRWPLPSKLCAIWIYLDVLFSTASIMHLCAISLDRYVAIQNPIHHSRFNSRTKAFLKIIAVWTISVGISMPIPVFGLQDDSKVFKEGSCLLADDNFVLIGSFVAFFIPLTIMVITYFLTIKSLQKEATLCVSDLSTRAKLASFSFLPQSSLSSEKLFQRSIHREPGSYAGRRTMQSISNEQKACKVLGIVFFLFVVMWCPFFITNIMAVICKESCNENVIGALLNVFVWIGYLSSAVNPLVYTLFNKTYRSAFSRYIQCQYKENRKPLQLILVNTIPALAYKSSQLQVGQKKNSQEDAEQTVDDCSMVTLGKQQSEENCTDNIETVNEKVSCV
Chain of Serotonin 2 (5-HT2) receptor (Rattus norvegicus) (P30994 whole entry, looked up): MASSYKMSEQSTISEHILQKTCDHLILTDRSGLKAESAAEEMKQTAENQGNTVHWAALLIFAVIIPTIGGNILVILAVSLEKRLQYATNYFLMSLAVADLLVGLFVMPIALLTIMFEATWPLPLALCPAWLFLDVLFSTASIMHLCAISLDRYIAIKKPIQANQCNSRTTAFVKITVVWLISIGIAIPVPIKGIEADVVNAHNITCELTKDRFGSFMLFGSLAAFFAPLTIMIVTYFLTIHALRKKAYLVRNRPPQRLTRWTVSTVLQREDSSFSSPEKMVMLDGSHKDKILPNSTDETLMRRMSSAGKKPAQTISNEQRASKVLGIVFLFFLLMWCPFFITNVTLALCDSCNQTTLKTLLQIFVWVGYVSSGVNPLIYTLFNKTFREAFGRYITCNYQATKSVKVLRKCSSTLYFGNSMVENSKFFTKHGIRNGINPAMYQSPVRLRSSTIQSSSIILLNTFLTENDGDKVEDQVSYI
Chain of Beta-1 adrenergic receptor (Cavia porcellus) (B0FL73 1-467): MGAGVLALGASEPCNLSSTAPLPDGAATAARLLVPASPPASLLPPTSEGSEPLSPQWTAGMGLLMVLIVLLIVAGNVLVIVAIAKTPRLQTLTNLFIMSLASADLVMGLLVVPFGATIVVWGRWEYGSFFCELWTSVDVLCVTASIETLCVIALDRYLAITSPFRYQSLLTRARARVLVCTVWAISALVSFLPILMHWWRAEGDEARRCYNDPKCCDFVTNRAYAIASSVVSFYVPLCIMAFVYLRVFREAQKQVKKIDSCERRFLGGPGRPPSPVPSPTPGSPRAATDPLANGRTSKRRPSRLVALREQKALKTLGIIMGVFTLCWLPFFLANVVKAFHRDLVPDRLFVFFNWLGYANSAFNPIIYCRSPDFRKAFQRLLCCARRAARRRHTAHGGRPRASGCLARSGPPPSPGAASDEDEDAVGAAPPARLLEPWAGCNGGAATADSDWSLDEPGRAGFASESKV

As for `N#CN/C(=N\CCNc1ccccc1[N+](=O)[O-])NCCCCOc1cccc(CN2CCCCC2)c1`, the pKB (in general, −log10 of the KB, conventionally taken in molar units) in [1] worked out at 8.04. This compound also came in with a Relative potency in test [2] of 4360%.

In the case of `N#CN/C(=N\CCCOc1cccc(CN2CCCCC2)c1)NCC(O)CNc1ccccc1[N+](=O)[O-]` (stereo unspecified), in [3], the pKB is 7.34. For the same compound, in test [2], the Relative potency amounted to 871%.

On to `N#CN=C(NCCCOc1cccc(CN2CCCCC2)c1)NCCNC(=O)c1cccc(I)c1`, for which the Kb at Histamine H1 receptor is 2240 nM. For the same compound, the inhibition constant Ki – broadly, the equilibrium dissociation constant of an inhibitor or competing ligand from its target – at Histamine H2 receptor was 2.63 nM.

Turning to `N#CN/C(=N\CCNC(=O)c1ccc(N)c(I)c1)NCCCOc1cccc(CN2CCCCC2)c1`, the Slope in test [4] turned out to be 0.9; in test [7] it was 1.09; in test [10] it was 1.29. Besides, the negative-log KB (pKB) stood at 5.96 in [5], 7.52 in test [6], 4.77 in test [8] and 5.49 in test [12]. Also, the pA2 (commonly the negative logarithm of the molar antagonist concentration that doubles the agonist concentration needed for the same response) worked out at 6.06 in test [9] and 5.59 in test [11]. This compound also had a Relative potency in [2] of 1440%.

The compound `N#CN/C(=N\CCNC(=O)c1cccc(I)c1)NCCCCOc1cccc(CN2CCCCC2)c1` had a Relative potency in test [13] of 145%. For the same compound, the pKB in [14] amounted to 6.15; in [15] it was 5.59; in test [16], 6.56. Besides, affinity on Histamine H2 receptor was put at a Ki of 5.25 nM.

In the case of `N#CN/C(=N\CCNC(=O)c1ccc(N)cc1)NCCCOc1cccc(CN2CCCCC2)c1` [AMINOPOTENTIDINE], the pKB was 5.16 in [17], 7.28 in test [18] and 7.22 in [16]. Also, in test [13], the Relative potency came out at 660%. For the same compound, the Slope came to 1.09 in [4] and 0.88 in [19]. In addition, the Kb at Histamine H1 receptor is 26900 nM. Moreover, the Ki on Histamine H2 receptor is 9.77 nM.

In test [13], `N#CN/C(=N\CCNC(=O)c1cccc(I)c1)NCCCOc1cccc(CN2CCCCC2)c1` showed a Relative potency of 1480%. Besides, the pKB in [20] is 5.61; in test [21] it was 7.57; in [22], 7.62. In test [19], this compound registered a Slope of 1.25.

In [23], `N#CN/C(=N\CCN)NCCCOc1cccc(CN2CCCCC2)c1` returned a Relative potency of 36%. This compound also registered a pKB in [24] of 5.95.
